One block for each substance: values may come before it.
Legend:
EAE = details: cited from earlier work
[1] = ref [12]; cited from earlier work
[2] = target: bovine insulin (beta chain) aggregation (Bos taurus, UniProt P01317); experiment: Chaperone assay: inhibition of DTT induced insulin aggregation; format: biochemical
Procedure, shortened: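 Bovine insulin (150 µg) in 100 mM NaCl, 20 mM Tris pH 7.4, with or without varying peptide or protein concentrations, at 37°C; some runs at pH 5. Reduction is started at time zero with DTT (100 mM stock). Aggregation is followed as absorbance at 360 nm over 20 min. In time-of-addition runs, small heat shock protein or fibrils are added 3, 10 or 16 min after DTT, with a buffer-only addition as dilution control.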

insulin fibril formation = experiment: Inhibition of insulin amyloid fibril formation; format: biochemical, bovine; details: ThT fluorescence ex 440 nm, em 485 nm (fig. S2)
Procedure, shortened: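 Fibril formation is tracked in the DTT-reduced insulin chaperone reaction: bovine insulin in NaCl/Tris pH 7.4 at 37°C, with or without test peptide fibrils. Thioflavin T is added from a 10 µM solution and fluorescence is read at 485 nm with excitation at 440 nm on a microplate reader.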

[3] = system: animal models of stroke, cardiac and retinal ischemia-reperfusion injury; details: cited from earlier work
plasma proteins = details: ref [13], cited from earlier work

Sequence of bovine insulin (beta chain) aggregation (P01317 25-54 limits assumed): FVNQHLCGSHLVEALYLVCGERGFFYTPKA

Substance: 73–92 of HspB5: linear peptide region within HspB5, residues 73–92 (DRFSVNLDVKHFSPEELKVK; UniProt P02511 73-92, looked up, fragment)
reduction of paralysis and histological neuroinflammation in EAE (EAE; ref [12]): therapeutic, reducing paralysis and histological neuroinflammation in EAE
chaperone activity [1]: exhibited chaperone activity

effect on light scattering when added 3 min after DTT ([2]; 150 µg HspB5 or Tau fibrils added three minutes after dithiothreitol (fig. S3)): rapid increase in light scattering
Substance: HspB5: amyloid forming small heat shock protein
inhibition of insulin aggregation when given at time 0 ([2]; 150 µg HspB5 given at time 0): fully inhibitory dose when given at time 0
effect on light scattering when added at 10 and 16 minutes ([2]; added 10 and 16 minutes after initiation): increase in light scattering, albeit less of an increase at longer than earlier time points
effect on insulin fibrillization after initiation ([2]; added after initiation of fibril formation (figs. S3, S4)): can increase the light scattering after initiation of fibril formation
inhibition of insulin fibril formation (insulin fibril formation): effective inhibitors of insulin fibril formation
therapeutic effect in stroke model ([3]; ref [3]): therapeutic
therapeutic effect in cardiac and retinal ischemia-reperfusion injury ([3]; ref [4], [5]): therapeutic
number of ligands precipitated from plasma (plasma proteins; enriched and temperature dependent binding): approximately 70
ligands that are acute phase, complement or coagulation proteins (plasma proteins): Greater than 50%
therapeutic effect in animal models of multiple sclerosis (EAE; ref [2]): therapeutic

Substance: Aβ 1–40: peptide from amyloid β A4
anti-inflammatory effect in EAE (EAE; ameliorating paralysis and reducing brain inflammation, ref [6]): effective anti-inflammatory agents

Source: PMC3684024 (Science translational medicine, 2013)
